Measurements as given in ChEMBL document CHEMBL2069293, “Design, synthesis and evaluation of the inhibitory selectivity of novel trans-resveratrol analogues on human recombinant CYP1A1, CYP1A2 and CYP1B1” (Bioorg Med Chem, 2012).

Legend:
Type in all cases: ADME
[1] = target: T1, Cytochrome P450 1A2 (Homo sapiens, UniProt P05177); assay: Inhibition of human recombinant CYP1A2 by spectrophotometry based 7-ethoxyresorufin O-deethylation enzyme assay
T1 sequence (P05177 whole entry): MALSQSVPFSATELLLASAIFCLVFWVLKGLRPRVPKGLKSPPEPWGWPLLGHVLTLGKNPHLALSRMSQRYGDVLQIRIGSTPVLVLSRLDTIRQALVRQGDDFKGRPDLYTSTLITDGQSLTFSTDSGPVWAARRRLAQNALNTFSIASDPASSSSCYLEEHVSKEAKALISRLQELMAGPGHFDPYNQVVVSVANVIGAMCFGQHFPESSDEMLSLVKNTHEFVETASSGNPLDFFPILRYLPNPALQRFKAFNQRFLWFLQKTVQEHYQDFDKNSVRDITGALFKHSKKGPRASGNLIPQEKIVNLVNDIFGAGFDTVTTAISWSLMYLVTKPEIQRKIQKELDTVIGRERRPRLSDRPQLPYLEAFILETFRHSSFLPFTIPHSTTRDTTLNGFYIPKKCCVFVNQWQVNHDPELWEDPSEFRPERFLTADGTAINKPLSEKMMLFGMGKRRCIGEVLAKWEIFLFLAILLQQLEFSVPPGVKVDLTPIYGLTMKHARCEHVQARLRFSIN
In short: (§1)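 EROD assay: fresh DMSO solutions of test compound over various concentrations with 2 µM 7-ethoxyresorufin, 1.3 mM NADP+, 3.3 mM glucose-6-phosphate, 0.5 U/ml G6PDH, 3.3 mM MgCl2 in 100 mM potassium phosphate pH 7.4. Started with enzyme (1.25 pmol CYP1A1, or 5 pmol CYP1A2 or CYP1B1), 37 °C, 15 min. Resorufin fluorescence (ex 550/em 585) against resorufin standard. IC50 read graphically from % of control activity; three parallel experiments.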

[2] = target: T2, Cytochrome P450 1A1 (Homo sapiens, UniProt P04798); assay: Inhibition of human recombinant CYP1A1 by spectrophotometry based 7-ethoxyresorufin O-deethylation enzyme assay; in short: as §1
T2 sequence (P04798 whole entry): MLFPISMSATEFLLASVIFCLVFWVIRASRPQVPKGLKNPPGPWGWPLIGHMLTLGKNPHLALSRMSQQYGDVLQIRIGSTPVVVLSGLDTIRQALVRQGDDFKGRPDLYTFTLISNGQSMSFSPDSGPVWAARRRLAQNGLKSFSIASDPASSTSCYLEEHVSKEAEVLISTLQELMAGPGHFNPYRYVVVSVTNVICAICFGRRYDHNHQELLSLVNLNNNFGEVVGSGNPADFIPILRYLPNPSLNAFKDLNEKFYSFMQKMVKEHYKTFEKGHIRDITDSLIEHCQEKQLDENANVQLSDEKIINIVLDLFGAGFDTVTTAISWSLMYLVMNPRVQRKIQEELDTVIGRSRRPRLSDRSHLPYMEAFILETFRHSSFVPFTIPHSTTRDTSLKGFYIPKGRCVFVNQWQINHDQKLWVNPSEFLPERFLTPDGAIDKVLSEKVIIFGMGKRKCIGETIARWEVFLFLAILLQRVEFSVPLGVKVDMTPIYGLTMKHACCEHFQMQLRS

[3] = target: T3, Cytochrome P450 1B1 (Homo sapiens, UniProt Q16678); assay: Inhibition of human recombinant CYP1B1 by spectrophotometry based 7-ethoxyresorufin O-deethylation enzyme assay; in short: as §1
T3 sequence (Q16678 whole entry): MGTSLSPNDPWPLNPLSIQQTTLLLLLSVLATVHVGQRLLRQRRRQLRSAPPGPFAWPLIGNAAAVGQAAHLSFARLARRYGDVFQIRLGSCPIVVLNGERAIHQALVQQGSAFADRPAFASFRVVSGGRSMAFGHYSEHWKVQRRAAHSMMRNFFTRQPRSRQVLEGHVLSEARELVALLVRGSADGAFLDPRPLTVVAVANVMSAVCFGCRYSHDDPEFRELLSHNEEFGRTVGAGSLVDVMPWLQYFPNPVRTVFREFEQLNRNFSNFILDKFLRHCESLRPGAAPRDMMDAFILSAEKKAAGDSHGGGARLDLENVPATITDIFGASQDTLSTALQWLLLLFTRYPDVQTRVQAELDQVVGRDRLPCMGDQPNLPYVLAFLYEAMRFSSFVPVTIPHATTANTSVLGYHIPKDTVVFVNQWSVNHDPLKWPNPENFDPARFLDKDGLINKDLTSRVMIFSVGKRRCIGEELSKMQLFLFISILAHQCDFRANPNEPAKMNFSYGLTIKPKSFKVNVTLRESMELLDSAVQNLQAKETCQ

[4] = test system: CYP1A2 / CYP1A1; assay: Selectivity ratio, ratio of IC50 for human recombinant CYP1A2 to IC50 for human recombinant CYP1A1; conditions: recombinant CYP1A2 and recombinant CYP1A1, read-out: Ratio IC50
[5] = test system: CYP1A2 / CYP1B1; assay: Selectivity ratio, ratio of IC50 for human recombinant CYP1A2 to IC50 for human recombinant CYP1B1; conditions: recombinant CYP1A2 and recombinant CYP1B1, read-out: Ratio IC50
[6] = target: T1, Cytochrome P450 1A2; assay: Activity of human recombinant CYP1A2 assessed as NADPH oxidation level per pmol of CYP1A2 level at 10 uM by spectrophotometry; conditions: recombinant enzyme
In short: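 NADPH oxidation by human recombinant CYP1A2 (5 pmol/ml) in Tris buffer pH 7.4 with stilbene at 1–50 µM. Reaction started with 0.2 mM NADPH, 37 °C, 3 min. Absorbance at 340 nm read every 15 s; NADPH oxidized calculated with extinction coefficient 6.22 mM-1 cm-1.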

With COc1ccccc1/C=C/c1ccc(SC)cc1 the IC50 [1] was 7.5 µM, the IC50 [2] was 1000 nM and the IC50 [3] was 300 nM. The selectivity ratio [4] was 7.5, the selectivity ratio [5] was 25 and the Activity [6] was under 0.3 µM/min.
Compound COc1cccc(/C=C/c2ccc(SC)cc2)c1 has an IC50 [1] of 11.5 µM, an IC50 [2] of 1100 nM and an IC50 [3] of 500 nM. For the same compound, the selectivity ratio [4] was 10.5, the selectivity ratio [5] was 23 and the Activity [6] was under 0.3 µM/min.
In the case of COc1ccc(/C=C/c2ccc(SC)cc2)cc1, the IC50 [1] is reported as 23 µM, the IC50 [2] is reported as 28000 nM and the IC50 [3] is reported as 5500 nM. The selectivity ratio [4] was 0.8, the selectivity ratio [5] was 4.2 and the Activity [6] was under 0.3 µM/min.
COc1cccc(/C=C/c2ccc(SC)cc2)c1OC gave an IC50 [1] of 22 µM, an IC50 [2] of 1800 nM and an IC50 [3] of 1100 nM. It also gave a selectivity ratio [4] of 12.2, a selectivity ratio [5] of 20 and an Activity [6] of under 0.3 µM/min.
COc1ccc(/C=C/c2ccc(SC)cc2)c(OC)c1 showed an IC50 [1] of 8.1 µM, an IC50 [2] of 2400 nM and an IC50 [3] of 2000 nM. It also gave a selectivity ratio [4] of 3.4, a selectivity ratio [5] of 4.1 and an Activity [6] of under 0.3 µM/min.
COc1ccc(OC)c(/C=C/c2ccc(SC)cc2)c1 showed an IC50 [1] of 39.5 µM, an IC50 [2] of 3800 nM and an IC50 [3] of 1100 nM. The selectivity ratio [4] was 10.4, the selectivity ratio [5] was 35.9 and the Activity [6] was under 0.3 µM/min.
For COc1cc(/C=C/c2ccc(SC)cc2)cc(OC)c1, the IC50 [1] was 5 µM, the IC50 [2] was 1400 nM and the IC50 [3] was 1500 nM. For the same compound, the selectivity ratio [4] was 3.6, the selectivity ratio [5] was 3.3 and the Activity [6] was under 0.3 µM/min.
In the case of COc1ccc(/C=C/c2ccc(SC)cc2)c(OC)c1OC, the IC50 [1] is reported as over 50 µM, the IC50 [2] is reported as 900 nM and the IC50 [3] is reported as 1000 nM. For the same compound, the selectivity ratio [4] was over 55.5, the selectivity ratio [5] was over 50 and the Activity [6] was under 0.6 µM/min.
Work on COc1cc(OC)c(OC)cc1/C=C/c1ccc(SC)cc1 yielded an IC50 [1] of 15 µM, an IC50 [2] of 800 nM and an IC50 [3] of 900 nM. The selectivity ratio [4] was 18.7, the selectivity ratio [5] was 16.7 and the Activity [6] was 2.91 µM/min.
With COc1cc(OC)c(/C=C/c2ccc(SC)cc2)c(OC)c1 the IC50 [1] was 6.5 µM, the IC50 [2] was 400 nM and the IC50 [3] was 500 nM. The selectivity ratio [4] was 16.3, the selectivity ratio [5] was 17 and the Activity [6] was under 0.3 µM/min.
CSc1ccc(/C=C/c2ccccc2Cl)cc1 gave an IC50 [1] of 14.5 µM, an IC50 [2] of 1000 nM and an IC50 [3] of 300 nM. The selectivity ratio [4] was 14.5 and the selectivity ratio [5] was 48.3.
COc1cc(/C=C/c2ccc(SC)cc2)cc(OC)c1OC was tested, and the IC50 [1] was 7 µM, the IC50 [2] was 3600 nM and the IC50 [3] was 2600 nM. It also gave a selectivity ratio [4] of 1.9, a selectivity ratio [5] of 2.7 and an Activity [6] of 2.22 µM/min.
